Reference: ChEMBL document CHEMBL2040780, “Antiarrhythmic properties of phenylpiperazine derivatives of phenytoin with α₁-adrenoceptor affinities” (Bioorg Med Chem, 2012)
Active and inactive are the calls of the source. The calls are words filed in the database; no cut-off is given here.

Tests used:
[1] = biological target: T1, Adrenergic receptor alpha-1 (Rattus norvegicus, UniProt P15823+P23944+P43140); experiment: Displacement of [3H]prazosin from alpha1 adrenoceptor in rat cerebral cortex after 30 mins by microbeta scintillation counting; type: tissue-based
T1 sequence (P15823 whole entry): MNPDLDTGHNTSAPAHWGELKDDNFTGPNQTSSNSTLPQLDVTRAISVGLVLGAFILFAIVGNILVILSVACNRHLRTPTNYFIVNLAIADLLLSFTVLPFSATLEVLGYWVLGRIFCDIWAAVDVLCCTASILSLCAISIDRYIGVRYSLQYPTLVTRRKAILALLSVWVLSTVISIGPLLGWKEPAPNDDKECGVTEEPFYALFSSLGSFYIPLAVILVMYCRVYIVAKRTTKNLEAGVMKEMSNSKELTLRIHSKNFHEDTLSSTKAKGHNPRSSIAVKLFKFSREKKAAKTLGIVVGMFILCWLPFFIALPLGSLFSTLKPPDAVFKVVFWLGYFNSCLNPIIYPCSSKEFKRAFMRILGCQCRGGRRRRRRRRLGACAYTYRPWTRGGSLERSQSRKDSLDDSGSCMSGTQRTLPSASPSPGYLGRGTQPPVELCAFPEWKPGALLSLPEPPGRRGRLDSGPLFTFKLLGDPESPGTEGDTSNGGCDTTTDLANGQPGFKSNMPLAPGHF
T1 sequence (P23944 whole entry): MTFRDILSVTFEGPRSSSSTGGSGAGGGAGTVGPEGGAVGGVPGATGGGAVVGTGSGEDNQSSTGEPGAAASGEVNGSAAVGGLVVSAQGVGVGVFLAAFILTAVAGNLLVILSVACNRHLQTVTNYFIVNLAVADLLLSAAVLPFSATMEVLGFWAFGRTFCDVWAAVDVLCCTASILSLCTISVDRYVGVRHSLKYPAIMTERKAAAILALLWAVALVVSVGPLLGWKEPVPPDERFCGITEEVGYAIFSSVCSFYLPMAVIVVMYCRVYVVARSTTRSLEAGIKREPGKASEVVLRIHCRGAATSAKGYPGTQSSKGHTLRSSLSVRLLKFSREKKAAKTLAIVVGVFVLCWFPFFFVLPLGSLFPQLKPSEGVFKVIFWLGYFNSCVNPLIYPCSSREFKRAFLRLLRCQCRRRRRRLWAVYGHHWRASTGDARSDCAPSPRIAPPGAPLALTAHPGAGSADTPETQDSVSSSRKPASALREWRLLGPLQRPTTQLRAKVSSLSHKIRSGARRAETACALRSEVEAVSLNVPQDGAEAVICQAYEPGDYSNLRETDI
T1 sequence (P43140 whole entry): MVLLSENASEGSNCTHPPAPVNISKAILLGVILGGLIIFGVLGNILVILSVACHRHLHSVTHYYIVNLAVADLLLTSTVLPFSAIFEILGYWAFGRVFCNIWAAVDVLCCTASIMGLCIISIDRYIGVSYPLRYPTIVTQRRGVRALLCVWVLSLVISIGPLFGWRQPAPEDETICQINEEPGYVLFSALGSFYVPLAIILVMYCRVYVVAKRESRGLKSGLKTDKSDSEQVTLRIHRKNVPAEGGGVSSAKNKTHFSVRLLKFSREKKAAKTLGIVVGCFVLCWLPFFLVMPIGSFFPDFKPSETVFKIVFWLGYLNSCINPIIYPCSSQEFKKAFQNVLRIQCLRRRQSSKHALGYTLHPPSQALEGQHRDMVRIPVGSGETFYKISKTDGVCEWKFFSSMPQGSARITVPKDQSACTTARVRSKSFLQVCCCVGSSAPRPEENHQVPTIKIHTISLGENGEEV
How it was run: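 Rat cerebral cortex homogenised in ice-cold 50 mM Tris-HCl (pH 7.6 at 25 °C), washed twice at 20000×g and resuspended at 10 mg wet weight/ml. Incubated with [3H]prazosin (19.5 Ci/mmol) and test compound for 30 min at 25 °C. Nonspecific binding defined with 10 µM phentolamine. GF/B filtration, scintillation counting, three-parameter logistic competition fit.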

[2] = system: Rattus norvegicus; experiment: Antiarrhythmic activity in Wistar rat assessed as effect on heart beat at 2.5 mg/kg, iv after 1 min; type: functional
How it was run: (§1)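 Male Wistar rats (180–250 g), anaesthetised with thiopental 60 mg/kg ip. Compound given iv in water at 10 mg/kg, or at a lower starting dose of 5 or 2.5 mg/kg. Standard lead II ECG recorded at 50 mm/s just before dosing and at 1, 5 and 15 min after. Heart rate and P–Q, Q–T and QRS intervals were read. n=6 per group, mean ± SEM, one-way ANOVA.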

[3] = system: Rattus norvegicus; experiment: Antiarrhythmic activity in Wistar rat assessed as effect on heart beat at 2.5 mg/kg, iv after 5 mins; type: functional; how it was run: as §1
[4] = system: Rattus norvegicus; experiment: Antiarrhythmic activity in Wistar rat assessed as effect on heart beat at 2.5 mg/kg, iv after 15 mins; type: functional; how it was run: as §1
[5] = system: Rattus norvegicus; experiment: Cardiotoxicity in Wistar rat assessed as effect on P-Q interval at 2.5 mg/kg, iv after 1 min; type: toxicity, organism-based; set-up: dose 2.5 mg/kg, route intravenous; conditions: in vivo; how it was run: as §1
[6] = system: Rattus norvegicus; experiment: Cardiotoxicity in Wistar rat assessed as effect on P-Q interval at 2.5 mg/kg, iv after 5 mins; type: toxicity, organism-based; set-up: dose 2.5 mg/kg, route intravenous; conditions: in vivo; how it was run: as §1
[7] = system: Rattus norvegicus; experiment: Cardiotoxicity in Wistar rat assessed as effect on P-Q interval at 2.5 mg/kg, iv after 15 mins; type: toxicity, organism-based; set-up: dose 2.5 mg/kg, route intravenous; conditions: in vivo, 0.25 h; how it was run: as §1
[8] = system: Rattus norvegicus; experiment: Cardiotoxicity in Wistar rat assessed as effect on Q-T interval at 2.5 mg/kg, iv after 1 min; type: toxicity, organism-based; set-up: dose 2.5 mg/kg, route intravenous; conditions: in vivo; how it was run: as §1
[9] = system: Rattus norvegicus; experiment: Cardiotoxicity in Wistar rat assessed as effect on Q-T interval at 2.5 mg/kg, iv after 5 mins; type: toxicity, organism-based; set-up: dose 2.5 mg/kg, route intravenous; conditions: in vivo; how it was run: as §1
[10] = system: Rattus norvegicus; experiment: Cardiotoxicity in Wistar rat assessed as effect on Q-T interval at 2.5 mg/kg, iv after 15 mins; type: toxicity, organism-based; set-up: dose 2.5 mg/kg, route intravenous; conditions: in vivo, 0.25 h; how it was run: as §1
[11] = system: Rattus norvegicus; experiment: Cardiotoxicity in Wistar rat assessed as effect on QRS interval at 2.5 mg/kg, iv after 1 min; type: toxicity, organism-based; set-up: dose 2.5 mg/kg, route intravenous; conditions: in vivo; how it was run: as §1
[12] = system: Rattus norvegicus; experiment: Cardiotoxicity in Wistar rat assessed as effect on QRS interval at 2.5 mg/kg, iv after 5 mins; type: toxicity, organism-based; set-up: dose 2.5 mg/kg, route intravenous; conditions: in vivo; how it was run: as §1
[13] = system: Rattus norvegicus; experiment: Cardiotoxicity in Wistar rat assessed as effect on QRS interval at 2.5 mg/kg, iv after 15 mins; type: toxicity, organism-based; set-up: dose 2.5 mg/kg, route intravenous; conditions: in vivo, 0.25 h; how it was run: as §1
[14] = system: Rattus norvegicus; experiment: Antiarrhythmic activity in Wistar rat assessed as protection against adrenaline-induced extrasystoles at 2.5 to 10 mg/kg, iv administered 15 mins prior to adrenaline-challenge; type: functional, organism-based; conditions: Heart
How it was run: (§2)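 Szekeres model in male Wistar rats anaesthetised with thiopental (60 mg/kg ip). Test compound given iv in water (2.5–10 mg/kg) 15 min before adrenaline 20 µg/kg iv. Scored for extrasystoles, bigeminy and mortality; activity means no premature beats and inhibited arrhythmia versus controls.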

[15] = system: Rattus norvegicus; experiment: Antiarrhythmic activity in Wistar rat assessed as protection against adrenaline-induced bigeminy at 2.5 to 10 mg/kg, iv administered 15 mins prior to adrenaline-challenge; type: functional, organism-based; conditions: Heart; how it was run: as §2
[16] = system: Rattus norvegicus; experiment: Antiarrhythmic activity in barium chloride-induced Wistar rat arrhythmia model assessed as protection against mortality at 2.5 to 10 mg/kg, iv administered 15 mins prior to barium chloride-challenge; type: functional, organism-based; conditions: Heart
How it was run: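 Szekeres model in male Wistar rats. Activity is gradual disappearance of arrhythmia with restored sinus rhythm; protection against disturbances and death scored. Groups of 6 animals.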

[17] = system: Rattus norvegicus; experiment: Antiarrhythmic activity in iv dosed Wistar rat assessed as protection against adrenaline-induced arrhythmia administered 15 mins prior to adrenaline-challenge; type: functional; conditions: Heart; how it was run: as §2
[18] = system: Rattus norvegicus; experiment: Hypotensive activity in normotensive Wistar rat assessed as decrease in systolic blood pressure at 2.5 to 10 mg/kg, iv after 1 min measured up to 60 mins; type: organism-based, Artery; set-up: dose 2.5-10 mg/kg, route intravenous; conditions: in vivo
How it was run: (§3)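 Right carotid artery cannulated with heparin-saline-filled tubing for blood pressure recording. After 5 min stabilisation, compound injected iv into the caudal vein (2.5–10 mg/kg, 1 ml/kg). Systolic and diastolic pressure followed for 60 min. n=6 per group, mean ± SEM, one-way ANOVA.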

[19] = system: Rattus norvegicus; experiment: Hypotensive activity in normotensive Wistar rat assessed as decrease in diastolic blood pressure at 2.5 to 10 mg/kg, iv after 1 min measured up to 60 mins; type: organism-based, Artery; set-up: dose 2.5-10 mg/kg, route intravenous; conditions: in vivo; how it was run: as §3
[20] = system: Rattus norvegicus; experiment: Antiarrhythmic activity in iv dosed Wistar rat assessed as protection against adrenaline-induced extrasystoles administered 15 mins prior to adrenaline-challenge; type: functional, organism-based; conditions: Heart; how it was run: as §2
[21] = system: Rattus norvegicus; experiment: Antiarrhythmic activity in iv dosed Wistar rat assessed as protection against adrenaline-induced bigeminy administered 15 mins prior to adrenaline-challenge; type: functional, organism-based; conditions: Heart; how it was run: as §2

COc1ccccc1N1CCN(CCCCN2C(=O)N(C)C(=O)C2(c2ccccc2)c2ccccc2)CC1.Cl
Ki [1]: 4.7 nM | pKi [1]: 8.33 | Activity [2]: 338 min⁻¹ | Activity [3]: 333 min⁻¹ | Activity [4]: 346 min⁻¹ | Activity [5]: 50 ms | Activity [6]: 51 ms | Activity [7]: 49 ms | Activity [8]: 83 ms | Activity [9]: 81 ms | Activity [10]: 86 ms | Activity [11]: 22 ms | Activity [12]: 22 ms | Activity [13]: 22 ms | Activity [14]: Active | Activity [15]: Active | Activity [16]: Active | ED50 [17]: 0.1 mg/kg | Activity [18]: Toxic | Activity [19]: Toxic

CC(C)NCC(O)COc1cccc2ccccc12 (configuration not stated)
Activity [20]: Active | Activity [21]: Active
